Reference: ChEMBL document CHEMBL3588858, “Peptidomimetic β-Secretase Inhibitors Comprising a Sequence of Amyloid-β Peptide for Alzheimer's Disease” (J Med Chem, 2015)
Numbered stars: 1 amine (or outer) side, 2 acyl side, 3 side chain; on linkers, the order of the positions; unused ones are H or OH. Square brackets hold non-standard residues; d marks the D form. Peptide text beside a SMILES is read from it. LeuΨ(S-CHOHCH2)Ala = CC(C)C[C@H](N[*:1])[C@@H](O)C[C@@H](C)C(=O)[*:2]

How the values were obtained:
Homo sapiens = organism: Homo sapiens; experiment: Selectivity ratio of Ki(app) for human recombinant BACE2 to Ki for human recombinant BACE1
[1] = Half life in human serum by HPLC-FLU analysis; type: ADME, cell-free
Procedure, shortened: (§1)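 Peptide solution (50 µM in PBS, 2% DMSO) was mixed 1:4 with human serum or 10% mouse brain homogenate (PBS, 0.5% Triton X-100) and incubated at 37 °C for varying times. Reactions were stopped with acetonitrile and proteins spun out. Intact peptide was quantified by HPLC-FLU against per-compound calibration curves, following decay to about 50%. t1/2 was interpolated from a monophasic model fit; n = 3.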

[2] = Half life in mouse brain by HPLC-FLU analysis; type: ADME, tissue-based; procedure, shortened: as §1
Brain [3] = experiment: Retention time of the compound in female mouse brain treated with 0.53 mg/kg, iv (3S,6S,9S,12S,15S,18S,21R,23S,24S,27S,30S,33S)-33-acetamido-15-benzyl-3-carbamoyl-6-(2-carboxyethyl)-27-(carboxymethyl)-23-hydroxy-12-(4-hydroxybenzyl)-24,30-diisobutyl-18-isopropyl-9,21-dimethyl-5,8,11,14,17,20,26,29,32-nonaoxo-4,7,10,13,16,19,25,28,31-nonaazahexatriacontane-1,36-dioic acid by HPLC-FLU analysis; type: ADME, organism-based; conditions: in vivo
Procedure, shortened: (§2)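 Female mice (8–12 weeks, 22–37 g) and male Wistar rats (8–12 weeks, 182–201 g) were fasted 24 h, then dosed iv at 0.53 mg/kg in PBS, in triplicate. Animals were sacrificed at 0.5, 1 and 2 h under pentobarbital. Blood was taken by cardiac puncture and brains perfused with chilled saline. Serum was acetonitrile-precipitated. Whole mouse brain, or rat cortex and hippocampus, was homogenized with an internal standard, HPLC-purified, then analysed by HPLC-FLU and ESI LC-MS.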

Brain [4] = experiment: Drug formation in female mouse brain treated with 0.53 mg/kg, iv (3S,6S,9S,12S,15S,18S,21R,23S,24S,27S,30S,33S)-33-acetamido-15-benzyl-3-carbamoyl-6-(2-carboxyethyl)-27-(carboxymethyl)-23-hydroxy-12-(4-hydroxybenzyl)-24,30-diisobutyl-18-isopropyl-9,21-dimethyl-5,8,11,14,17,20,26,29,32-nonaoxo-4,7,10,13,16,19,25,28,31-nonaazahexatriacontane-1,36-dioic acid measured up to 2 hrs by HPLC-FLU/LC-MS …; type: ADME, organism-based; conditions: in vivo
Serum [5] = experiment: Drug formation in Wistar rat serum treated with 0.53 mg/kg, iv (3S,6S,9S,12S,15S,18S,21R,23S,24S,27S,30S,33S)-33-acetamido-15-benzyl-3-carbamoyl-6-(2-carboxyethyl)-27-(carboxymethyl)-23-hydroxy-12-(4-hydroxybenzyl)-24,30-diisobutyl-18-isopropyl-9,21-dimethyl-5,8,11,14,17,20,26,29,32-nonaoxo-4,7,10,13,16,19,25,28,31-nonaazahexatriacontane-1,36-dioic acid measured after 2 hrs by HPLC-FLU/LC-MS …; type: ADME, organism-based; conditions: in vivo
[6] = Drug uptake in female mouse brain at 0.53 mg/kg, iv up to 1 hr by HPLC-FLU analysis; type: ADME, organism-based; conditions: read-out: Drug uptake; procedure, shortened: as §2
Cortex [7] = experiment: Drug formation in Wistar rat brain cortex treated with 0.53 mg/kg, iv (3S,6S,9S,12S,15S,18S,21R,23S,24S,27S,30S,33S)-33-acetamido-15-benzyl-3-carbamoyl-6-(2-carboxyethyl)-27-(carboxymethyl)-23-hydroxy-12-(4-hydroxybenzyl)-24,30-diisobutyl-18-isopropyl-9,21-dimethyl-5,8,11,14,17,20,26,29,32-nonaoxo-4,7,10,13,16,19,25,28,31-nonaazahexatriacontane-1,36-dioic acid measured after 2 hrs by …; type: ADME, organism-based; conditions: in vivo
[8] = Cytotoxicity against human Caco2 cells assessed as cell viability at 25 to 50 uM after 4 to 24 hrs by MTS assay; type: cell-based; conditions: Caco-2 cells, read-out: Activity
Procedure, shortened: (§3)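 Confluent Caco-2 cells (passage 26 to 41, grown in high-glucose DMEM with 10% FBS and 1% non-essential amino acids) exposed to test compounds from 2.5 nM to 50 µM in DMEM with 0.5% FBS for 4 h or 24 h. Medium replaced by MTS, 4 h at 37 °C, absorbance read at 490 nm. Viability given as % of cells in 0.5% FBS DMEM.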

Caco-2 = experiment: Cytotoxicity against human Caco2 cells assessed as cell viability at 25 to 50 uM after 24 hrs by MTS assay; type: cell-based; conditions: caco-2, 24 h; procedure, shortened: as §3
Brain [9] = experiment: Retention time of the compound in female mouse brain at 0.53 mg/kg, iv by HPLC-FLU analysis; type: ADME, organism-based; conditions: in vivo; procedure, shortened: as §2
Serum [10] = experiment: Metabolic stability in female mouse serum at 0.53 mg/kg, iv by HPLC-FLU analysis; type: ADME, organism-based; conditions: in vivo; procedure, shortened: as §2
Cortex [11] = experiment: Metabolic stability in Wistar rat brain cortex at 0.53 mg/kg, iv after 2 hrs by HPLC-FLU analysis; type: ADME, organism-based; conditions: in vivo; procedure, shortened: as §2
Serum [12] = experiment: Metabolic stability in Wistar rat serum at 0.53 mg/kg, iv after 2 hrs by HPLC-FLU analysis; type: ADME, organism-based; conditions: in vivo; procedure, shortened: as §2

SMILES	Ratio (Homo sapiens)	half-life [1]	half-life [2]	Retention_time (Brain [3])	Drug metabolism (Brain [4])	Drug metabolism (Serum [5])	concentration at 1 h [6]	Drug metabolism (Cortex [7])	viability at up to 50 µM [8]	Activity (Caco-2)	viability at 50 µM [8]	Retention_time (Brain [9])	Stability (Serum [10])	Stability (Cortex [11])	Stability (Serum [12])
CC(C)C[C@H](NC(=O)[C@@H](N)CCC(=O)O)C(=O)N[C@@H](CC(=O)O)C(=O)N[C@@H](CC(C)C)[C@@H](O)C[C@@H](C)C(=O)N[C@H](C(=O)N[C@@H](Cc1ccccc1)C(=O)N[C@@H](Cc1ccc(O)cc1)C(=O)N[C@@H](C)C(=O)N[C@@H](CCC(=O)O)C(=O)N[C@@H](CC(=O)O)C(=O)O)C(C)C (H-ELD[LeuΨ(S-CHOHCH2)Ala]VFYAED-OH)	7.5	3 h	6 h	22.9 min	metabolite_detected	metabolite_detected	20 nM	metabolite_detected							
CC(C)C[C@H](NC(=O)[C@@H](N)CCC(=O)O)C(=O)N[C@@H](CC(=O)O)C(=O)N[C@@H](CC(C)C)[C@@H](O)C[C@@H](C)C(=O)N[C@H](C(=O)N[C@@H](Cc1ccccc1)C(=O)N[C@@H](Cc1ccc(O)cc1)C(=O)N[C@@H](C)C(=O)N[C@@H](CCC(=O)O)C(=O)N[C@@H](CC(=O)O)C(N)=O)C(C)C (H-ELD[LeuΨ(S-CHOHCH2)Ala]VFYAED-NH2)	7.5	2.1 h	2.3 h						> 80%	Non-toxic					
CC(C)C[C@H](NC(=O)[C@@H](N)CCC(=O)O)C(=O)N[C@@H](CC(=O)O)C(=O)N[C@@H](CC(C)C)[C@@H](O)C[C@@H](C)C(=O)N[C@H](C(=O)N[C@@H](Cc1ccccc1)C(=O)N[C@@H](Cc1ccccc1)C(=O)N[C@@H](C)C(=O)N[C@@H](CCC(=O)O)C(=O)N[C@@H](CC(=O)O)C(N)=O)C(C)C (H-ELD[LeuΨ(S-CHOHCH2)Ala]VFFAED-NH2)	3.7									Non-toxic	> 80%				
CC(C)C[C@H](NC(=O)[C@@H](N)CCC(=O)O)C(=O)N[C@@H](CC(=O)O)C(=O)N[C@@H](CC(C)C)[C@@H](O)C[C@@H](C)C(=O)N[C@H](C(=O)N[C@@H](CCC(=O)O)C(=O)N[C@@H](Cc1ccccc1)C(=O)O)C(C)C (H-ELD[LeuΨ(S-CHOHCH2)Ala]VEF-OH)		2.2 h	5.8 h							Non-toxic	> 80%				
CC(=O)N[C@@H](CCC(=O)O)C(=O)N[C@@H](CC(C)C)C(=O)N[C@@H](CC(=O)O)C(=O)N[C@@H](CC(C)C)[C@@H](O)C[C@@H](C)C(=O)N[C@H](C(=O)N[C@@H](Cc1ccccc1)C(=O)N[C@@H](Cc1ccc(O)cc1)C(=O)N[C@@H](C)C(=O)N[C@@H](CCC(=O)O)C(=O)N[C@@H](CC(=O)O)C(N)=O)C(C)C (Ac-ELD[LeuΨ(S-CHOHCH2)Ala]VFYAED-NH2)	9.2	6 h	3.43 h							Non-toxic	> 80%	23.6 min	Unstable	Unstable	Stable
